UCH37 inh – inhibitors of human UCH37 deubiquitinase, primary screen, biochemical, Ub-AMC cleavage, fluorescence. purified proteasome/UCH37. 0.33% of 330,000 active. inhibition, % (test concentration not listed). AID 588478, 2011. Ubiquitin carboxyl-terminal hydrolase isozyme L5 (Homo sapiens), Q9Y5K5;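 active means mean inhibition over replicate wells above about 20%, limit read from the data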
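System: Proteasome-associated human UCH37 deubiquitinase; Input: 0.15 nM proteasome in added enzyme buffer; Also added: Ub-AMC substrate from 1 µM stock; Incubation: 30 min compound-proteasome preincubation then 25 min substrate reaction, room temperature; Detection: fluorescence, ex 355 nm, em 460 nm; Read-out: % inhibition of Ub-AMC cleavage fluorescence; Benchmarks: no-proteasome and no-compound wells.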
SENP1 inh – human SENP1 catalytic domain inhibitors, primary screen, biochemical, FRET, uHTS | AID 624204, 2012 | inhibition, % at 10 µM | recombinant SENP1 catalytic domain, CyPet-SUMO1-YPet FRET cleavage | 0.21% of 360,000 active;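 active means inhibition at least 30% at 10 µM, raw YFP signal under a set limit, fluorescence ratio 0.5 to 1.5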
Target sequence (Q9P0U3 419-644 limits assumed): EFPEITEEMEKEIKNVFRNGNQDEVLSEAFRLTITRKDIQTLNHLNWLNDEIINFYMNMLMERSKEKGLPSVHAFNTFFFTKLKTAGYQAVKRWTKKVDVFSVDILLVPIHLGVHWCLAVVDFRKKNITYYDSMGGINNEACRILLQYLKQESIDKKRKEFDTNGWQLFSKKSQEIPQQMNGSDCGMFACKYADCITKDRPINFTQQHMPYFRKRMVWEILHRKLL
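Assay system – human recombinant His6-tagged SENP1 catalytic domain enzyme · Input – SENP1 enzyme, 20 pM final · Buffer or medium – Tris pH 8 buffer plus EDTA, NaCl, BME, BSA, NP40, catalase · Schedule – 50 min reaction at room temperature · Technique – FRET read of cyan and yellow fluorescence · Control set – no-enzyme wells low, DMSO-plus-enzyme wells high control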
SENP8 block-1 – SENP8 protease inhibitors, primary screen, biochemical, luminescence; purified SENP8, Z-RLRGG-aminoluciferin cleavage; inhibition, % at 10 µM; 1.2% of 330,000 active; AID 2540, 2010; in the data active means inhibition above about 50%
SENP8 block-2 – human SENP8 protease inhibitors, primary screen, biochemical, fluorescence, Nedd8 protein substrate, uHTS. Sentrin-specific protease 8 (Homo sapiens), Q96LD8. recombinant SENP8. inhibition, % at 20 µM. 0.64% of 360,000 active. AID 602440, 2012; in the data active means inhibition mostly above about 40%, no sharp cut-off; inactive means mostly below about 27%
SENP6 block – SENP6 protease inhibitors, primary screen, biochemical, luminescence, uHTS; Sentrin-specific protease 6 (Homo sapiens), Q9GZR1; Recombinant SENP6 catalytic domain, aminoluciferin luminescence; inhibition, % at 10 µM; 1.8% of 330,000 active;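 active means inhibition above about 50% at the single tested dose, limit read from the data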
Target sequence (Q9GZR1 628-1112 limits assumed): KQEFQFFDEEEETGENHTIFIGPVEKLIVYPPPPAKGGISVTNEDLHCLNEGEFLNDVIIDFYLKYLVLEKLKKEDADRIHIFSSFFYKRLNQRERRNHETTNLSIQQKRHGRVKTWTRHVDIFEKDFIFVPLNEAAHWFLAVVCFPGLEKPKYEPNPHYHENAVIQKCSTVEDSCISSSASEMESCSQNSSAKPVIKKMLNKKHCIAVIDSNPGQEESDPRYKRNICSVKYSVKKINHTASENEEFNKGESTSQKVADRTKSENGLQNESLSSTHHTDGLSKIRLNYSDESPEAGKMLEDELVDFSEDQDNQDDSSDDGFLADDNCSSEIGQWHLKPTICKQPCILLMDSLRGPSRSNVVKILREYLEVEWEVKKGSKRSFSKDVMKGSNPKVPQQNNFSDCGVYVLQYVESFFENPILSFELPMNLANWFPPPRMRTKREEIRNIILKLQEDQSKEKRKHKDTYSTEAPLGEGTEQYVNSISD
SENP7 block – SENP7 protease inhibitors, primary screen, biochemical, luminescence, uHTS | 1.5% of 330,000 active | inhibition, % at 5 µM | Sentrin-specific protease 7 (Homo sapiens), Q9BQF6 | recombinant SENP7, Z-RLRGG-aminoluciferin luminescence, 40 min;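 active means inhibition above about 50% at the single test dose, limit read from the data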
SENP8 confirm – SENP8 protease inhibitors, retest, confirmation, biochemical, luminescence, single concentration; 40% of 6,200 active; Recombinant SENP8, Z-RLRGG-aminoluciferin luminescence, 60 min; inhibition, % at 12.5 µM; shares compounds with SENP7 block;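 active means mean inhibition across replicates above about 50%, limit read from the data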
SENP6 conf – SENP6 protease inhibitors, confirmation, biochemical, luminescence, single concentration; shares compounds with SENP7 block; recombinant SENP6, Z-RLRGG-aminoluciferin luminescence; inhibition, % at 12.5 µM; 58% of 6,200 active; AID 488915, 2010
SENP7 conf – SENP7 protease inhibitors, retest, confirmation, biochemical, luminescence, single concentration | 69% of 6,200 active | inhibition, % at 12.5 µM | recombinant SENP7, Z-RLRGG-aminoluciferin luminescence, 40 min | shares compounds with SENP7 block
Casp3 select – caspase-3 protease inhibitors, confirmation, selectivity assay for SENP inhibitor project, biochemical, single concentration; shares compounds with SENP7 block; purified caspase-3, Z-DEVD-aminoluciferin luminescence, 60 min; inhibition, % at 12.5 µM; 60% of 6,200 active; AID 488918, 2010;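 active means mean inhibition above about 50%, limit read from the data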
Luc interf – counter-screen for SENP inhibitors: luminescence interference | shares compounds with SENP7 block | Pre-incubated SENP8/Z-RLRGG-aminoluciferin, luciferase luminescence interference | inhibition, % at 12.5 µM | 39% of 6,200 active | AID 488919;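 active means mean inhibition above about 50% when retested at one dose, limit read from the data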
Numbers stand for hits; – = inactive; · = not tested or not shown. Compounds with a hit are over-represented: about 2.6% of the library has one in this group of screens.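 How the source made its calls, unless noted: active means mean inhibition above about 50% in the one-dose retest (limit read from the data); inactive means the rest.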

SMILES | UCH37 inh | SENP1 inh | SENP8 block-1 | SENP8 block-2 | SENP6 block | SENP7 block | SENP8 confirm | SENP6 conf | SENP7 conf | Casp3 select | Luc interf
O=c1oc(-c2ccccc2)nc2sc3c(c12)CCC3 | – | – | – | – | 91 | 88 | 51 | – | – | 64 | –
Clc1ccc2nc(C3CCN(Cc4ccccc4)CC3)[nH]c2c1 | – | – | – | – | – | – | · | · | · | · | ·
COc1cc(NC(=O)c2ccc(N3CCCC3=O)cc2)cc(OC)c1 | – | – | 60 | – | 70 | 72 | – | 61 | 73 | 84 | 56
COC(=O)N=C(Cc1ccc(OC)cc1)c1ccc(OC)cc1 | – | · | · | · | · | · | · | · | · | · | ·
Cn1c(=O)c2c(ncn2CC(=O)NN=Cc2c[nH]c3ccccc23)n(C)c1=O | – | · | · | · | · | · | · | · | · | · | ·
CN(C)/C=C1/Sc2ccccc2C1=O | – | – | – | – | – | – | · | · | · | · | ·
O=C(O)c1cc(N=Cc2c(O)c3ccccc3oc2=O)ccc1O | – | – | 74 | – | 94 | 91 | 93 | 86 | 101 | – | 95
O=C(/C=C\Nc1cccc(F)c1)c1cccs1 | – | – | 88.8 | – | 94.4 | 92.4 | 95.6 | 96.9 | 102.0 | 93.3 | 94.8
O=[N+]([O-])c1ccccc1C=Nn1c(COc2ccccc2)n[nH]c1=S | – | · | · | · | · | · | · | · | · | · | ·
Clc1ccc(-c2cn3cc(Cl)ccc3n2)cc1 | – | – | 69 | – | 82 | 93 | – | – | – | – | –
N#C/C(=C(/O)c1cc2ccccc2o1)c1nc2ccccc2s1 | – | – | 95.5 | – | – | 70.2 | – | – | – | – | 60.6
Cc1cc(C=Nn2cnnc2)c(C)n1-c1ccc(OCc2ccc(Cl)cc2)cc1 | – | · | · | · | · | · | · | · | · | · | ·
O=C(O)[C@]1(S(=O)(=O)c2ccccc2)C[C@@H]2ON=C(c3cccc(Br)c3)[C@@H]2C1 | – | – | – | – | – | – | · | · | · | · | ·
COc1ccc(C2=C(N)c3ccccc3C2=O)cc1 | – | – | – | – | 54 | – | 52 | – | 83 | 73 | –
COc1ccc(C=NNc2cc(N(C)C)nc(N(C)C)n2)cc1 | – | · | · | · | · | · | · | · | · | · | ·
Cn1c[n+](C)cc1C=NO | – | · | · | · | · | · | · | · | · | · | ·
CC(=O)c1ccc(N/C=C/C(=O)c2ccc(Br)cc2)cc1 | – | – | – | – | – | – | · | · | · | · | ·
C(=NN1CCN(c2ccccn2)CC1)C1=C(N2CCOCC2)/C(=C/c2ccccc2)CC1 | – | · | · | · | · | · | · | · | · | · | ·
Fc1ccc(Nc2ccc3ccccc3n2)c(F)c1 | – | – | 95 | – | 95 | 99 | 98 | 99 | 103 | 95 | 93
Cc1ccc(C=NNC(=O)Cn2cnc3c2c(=O)n(C)c(=O)n3C)s1 | – | · | · | · | · | · | · | · | · | · | ·
O=C(O)c1ccccc1OCc1nc2ccccc2s1 | – | – | 90 | – | 92 | 92 | 91 | 93 | 100 | 85 | 79
CC(=O)c1cc2c(=O)c3cc(C)ccc3oc2nc1C | – | – | 64 | – | 75 | 64 | – | – | – | 56 | –
CC(=Nn1cnnc1)c1ccc(C#N)cc1 | – | · | · | · | · | · | · | · | · | · | ·
Clc1ccc(Cl)c(-c2ccc(C=Nc3ncn[nH]3)o2)c1 | – | · | · | · | · | · | · | · | · | · | ·
NC(=O)c1ccsc1NC(=O)c1ccc(S(=O)(=O)N2CCCCC2)cc1 | – | – | 58 | – | 67 | – | 57 | 72 | 92 | 56 | –
SMILES | UCH37 inh | SENP1 inh | SENP8 block-1 | SENP8 block-2 | SENP6 block | SENP7 block | SENP8 confirm | SENP6 conf | SENP7 conf | Casp3 select | Luc interf
O=C(Nc1nc2ccccc2[nH]1)c1cccc(F)c1 | – | – | 82.0 | – | 90.9 | 90.8 | – | 84.0 | 98.5 | 92.1 | –
CCSc1ncc(C=NNc2ccc(Cl)cc2)n1C | – | · | · | · | · | · | · | · | · | · | ·
COc1cc(SC)ccc1C(=O)Nc1ccc2c(c1)OCCO2 | – | – | 62.8 | – | 78.7 | 80.7 | 79.6 | 81.0 | 94.6 | 75.3 | 64.5
CSCC[C@H](NC(=O)OC(C)(C)C)C(=O)NN=Cc1ccc2nccnc2c1 | – | · | · | · | · | · | · | · | · | · | ·
CCn1nccc1C(=O)Nc1ccc(C(=O)OC(C)C)cc1 | – | – | 67 | – | 77 | 76 | – | 68 | 88 | 67 | 59
CCOc1ccc(-c2nnn(CC(=O)Nc3ccccc3OC)n2)cc1OCC | – | – | – | – | – | 63 | – | – | – | – | –
O=C1N/C(=C\c2ccccc2)c2ccccc21 | – | – | – | – | – | – | · | · | · | · | ·
COc1ccccc1CNC(=O)COc1ccccc1C(=O)c1cnn(-c2ccccc2)c1 | – | – | – | – | 50.7 | – | – | – | 60.6 | – | –
CN1/C(=C/C(=O)c2cccs2)Sc2ccccc21 | – | – | 84 | – | 90 | 83 | 94 | 94 | 102 | 94 | 92
Nc1ncccc1OCc1ccc(Cl)c(Cl)c1 | – | – | 70 | – | 75 | 81 | 79 | 79 | 94 | 75 | 81
Cc1ccccc1NCC(=O)NN=Cc1ccc([N+](=O)[O-])cc1 | – | · | · | · | · | · | · | · | · | · | ·
CC(=NNC(=O)c1ccc(Cl)cc1)c1cccnc1 | – | · | · | · | · | · | · | · | · | · | ·
CCOC(=O)c1c(NC(=O)CN2CCN(c3ccc(Cl)cc3)CC2)sc(C)c1C | – | – | – | – | – | 54.9 | – | – | – | – | –
Cc1ccc(S(=O)(=O)NN=Cc2cccc3nccnc23)cc1 | – | · | · | · | · | · | · | · | · | · | ·
COc1cccc(C(=O)N=c2sc3c(C)ccc(OC)c3n2C)c1 | – | – | 68.1 | – | – | 96.8 | – | – | – | – | –
O=C(C=NO)NCCCN1CCCCCC1 | – | · | · | · | · | · | · | · | · | · | ·
COc1ccc(NC(=O)Nc2ccc(N(C)C)cc2)cc1 | – | – | – | – | 80.7 | 76.9 | – | 69.9 | 89.9 | 85.3 | –
O=C(CNc1cccc2ccccc12)NN=Cc1cccc(Oc2ccccc2)c1 | – | · | · | · | · | · | · | · | · | · | ·

Screens as filed in PubChem.
